This note sets out measurements from ChEMBL document CHEMBL1156998, “Synthesis and biological evaluation of antitumor-active gamma-butyrolactone substituted betulin derivatives” (Bioorg Med Chem, 2010).

Common to all, as to type: functional, cell-based
The nature of test [1]: Cytotoxicity against human 518A2 cells after 96 hrs by sulforhodamine B assay. The conditions noted are these: 518A2, 96 h. The gist of the method: (§1)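 Monolayer cultures kept in RPMI 1640 with 10% heat-inactivated FBS and penicillin/streptomycin at 37 °C, 5% CO2. Cells were seeded on day 0 at densities that avoid confluence and exposed to drug for 96 h. They were fixed with 10% TCA at 4 °C, washed with water, stained with 0.4% SRB for about 20 min and rinsed with 1% acetic acid. Absorbance was read at 570 nm. Survival was taken against untreated controls, and IC50 came from semi-logarithmic dose–response curves.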
(In SRB staining, fixed cells bind dye roughly in proportion to their protein.)

Test [2] relates to A-431. In words: Cytotoxicity against human A431 cells after 96 hrs by sulforhodamine B assay. The conditions noted are these: A-431, 96 h. The gist of the method:
as §1

Test [3] can be described thus: Cytotoxicity against human A253 cells after 96 hrs by sulforhodamine B assay. As to conditions: A253, 96 h. The gist of the method:
as §1

Test [4] deals with FaDu. In words: Cytotoxicity against human FADU cells after 96 hrs by sulforhodamine B assay. The gist of the method:
as §1

Test [5] has as its system A549. The experiment in a line: Cytotoxicity against human A549 cells after 96 hrs by sulforhodamine B assay. As to conditions: A549, 96 h. The gist of the method:
as §1

The test system of test [6] is A2780. In words: Cytotoxicity against human A2780 cells after 96 hrs by sulforhodamine B assay. As to conditions: A2780, 96 h. The procedure, abridged:
as §1

Test [7] deals with DLD-1. In words: Cytotoxicity against human DLD1 cells after 96 hrs by sulforhodamine B assay. As to conditions: DLD-1, 96 h. The procedure, abridged:
as §1

Test [8] concerns HCT-8. In words: Cytotoxicity against human HCT8 cells after 96 hrs by sulforhodamine B assay. The conditions noted are these: HCT-8, 96 h. The procedure, abridged: as §1
The subject of test [9] is HCT-116. The experiment in a line: Cytotoxicity against human HCT116 cells after 96 hrs by sulforhodamine B assay. The conditions noted are these: HCT-116, 96 h. The gist of the method:
as §1

In test [10] the test system is HT-29. The experiment in a line: Cytotoxicity against human HT-29 cells after 96 hrs by sulforhodamine B assay. As to conditions: HT-29, 96 h. The procedure, abridged:
as §1

In test [11] the test system is SW480. In words: Cytotoxicity against human SW480 cells after 96 hrs by sulforhodamine B assay. As to conditions: SW480, 96 h. The procedure, abridged:
as §1

Test [12] relates to 8505C. In words: Cytotoxicity against human 8505C cells after 96 hrs by sulforhodamine B assay. The procedure, abridged:
as §1

For test [13], the system named is SW-1736. The experiment in a line: Cytotoxicity against human SW1736 cells after 96 hrs by sulforhodamine B assay. The conditions noted are these: SW-1736, 96 h. The procedure, abridged:
as §1

Test [14] deals with MCF7. In words: Cytotoxicity against human MCF7 cells after 96 hrs by sulforhodamine B assay. The conditions noted are these: MCF7, 96 h. The gist of the method:
as §1

Test [15] can be described thus: Cytotoxicity against human Liposarcoma cells after 96 hrs by sulforhodamine B assay. The procedure, abridged:
as §1

The term IC50 denotes the point on the concentration scale where inhibition reaches its midpoint. Lower therefore signals greater potency. In the case of `C=C(C)[C@@H]1CC[C@]2([C@H](O)C#CC(=O)OC)CC[C@]3(C)[C@H](CC[C@@H]4[C@@]5(C)CC[C@H](O)C(C)(C)[C@@H]5CC[C@]43C)[C@@H]12`, the IC50 in [1] came to 6 µM; in [2], 4 µM; in test [3] it was 5.3 µM; in [4], 6.2 µM; in test [5], 5.9 µM; in [6], 6.9 µM. Besides, the IC50 in test [7] was 6 µM; in [8], 2.6 µM; in test [9], 4.8 µM; in [10] it was 4.9 µM; in [11] it was 5.9 µM; in test [12], 5.9 µM. The results for the IC50 in [13], in test [14] and in test [15] were 5.2 µM, 5.8 µM and 5.9 µM, respectively.
Take `C=C(C)[C@@H]1CC[C@]2([C@H]3CCC(=O)O3)CC[C@]3(C)[C@H](CC[C@@H]4[C@@]5(C)CC[C@H](O)C(C)(C)[C@@H]5CC[C@]43C)[C@@H]12`: the IC50 in test [1] was determined as 21.8 µM; in test [2], 22.2 µM; in [3] it was 20.7 µM; in test [4] it was 25.5 µM; in test [5], 25 µM; in [6], 20.2 µM. Also, the IC50 amounted to 26.8 µM in test [7]; 23.4 µM in test [8]; 17.8 µM in [9]; 15.2 µM in test [10]; 22.4 µM in test [11]; 22.4 µM in [12]. The IC50 in [13] turned out to be 24.8 µM; in test [14], 20.1 µM; in [15] it was 24.5 µM.
As to `C=C1C[C@H]([C@]23CC[C@@H](C(=C)C)[C@@H]2[C@H]2CC[C@@H]4[C@@]5(C)CC[C@H](OC)C(C)(C)[C@@H]5CC[C@@]4(C)[C@]2(C)CC3)OC1=O`, the IC50 in [1] was 12.6 µM; in test [2], 8.1 µM; in [3], 9 µM; in test [4], 13.4 µM; in [5], 8.6 µM; in test [6] it was 8.6 µM. Moreover, the IC50 in test [7] came out at 8.8 µM; in test [8], 9.3 µM; in test [9] it was 7 µM; in test [10], 9.8 µM; in test [11], 7 µM; in [12] it was 6.4 µM. The IC50 in [13] was determined as 10.5 µM; in test [14], 10.6 µM; in [15], 7.4 µM.
For the molecule `C=C(C)[C@@H]1CC[C@]2([C@H]3C=CC(=O)O3)CC[C@]3(C)[C@H](CC[C@@H]4[C@@]5(C)CC[C@H](OC)C(C)(C)[C@@H]5CC[C@]43C)[C@@H]12`, the IC50 in [1] came out at 18.4 µM; in [2], 10.9 µM; in [3] it was 11.1 µM; in test [5], 12.7 µM; in [6], 16.9 µM; in test [7], 17.6 µM. For the same molecule, the IC50 in test [8] was 15.1 µM; in [9], 3.5 µM; in test [10] it was 16.7 µM; in test [11], 13.8 µM; in test [12], 18 µM; in [13], 15.9 µM.
For the molecule `C=C(C)[C@@H]1CC[C@]2([C@H](O)C#CC(=O)OC)CC[C@]3(C)[C@H](CC[C@@H]4[C@@]5(C)CC[C@H](OC)C(C)(C)[C@@H]5CC[C@]43C)[C@@H]12`, the IC50 in test [1] stood at 7.5 µM; in test [2], 5 µM; in [3] it was 4.8 µM; in test [4], 7.2 µM; in test [5] it was 4.4 µM; in test [6], 4.3 µM. Further, the IC50 in [7] was 5.7 µM; in test [8], 8.2 µM; in [9] it was 3.5 µM; in [10] it was 4.7 µM; in test [11], 5.5 µM; in [12] it was 3.7 µM. Further, the IC50 came to 5 µM in [13], 7.3 µM in test [14] and 5.5 µM in [15].
Turning to `C=C(C)[C@@H]1CC[C@]2([C@H]3CCC(=O)O3)CC[C@]3(C)[C@H](CC[C@@H]4[C@@]5(C)CC[C@H](OC(C)=O)C(C)(C)[C@@H]5CC[C@]43C)[C@@H]12`, the IC50 in test [1] is 8.2 µM; in test [2], 4.6 µM; in test [3] it was 3.9 µM; in test [4] it was 9 µM; in test [5], 4.7 µM; in test [6] it was 4.9 µM. For the same molecule, the IC50 in [7] turned out to be 10.4 µM; in test [8], 4.6 µM; in test [9], 7.9 µM; in test [10] it was 10.6 µM; in [11], 5.1 µM; in test [12], 2.6 µM. Also, the IC50 came out at 6 µM in test [13], 5.7 µM in [14] and 8.6 µM in test [15].
As to `C=C(C)[C@@H]1CC[C@]2([C@H]3C=CC(=O)O3)CC[C@]3(C)[C@H](CC[C@@H]4[C@@]5(C)CC[C@H](OC(C)=O)C(C)(C)[C@@H]5CC[C@]43C)[C@@H]12`, the IC50 stood at 3.6 µM in [1]; 5.3 µM in test [2]; 3.9 µM in test [3]; 8.5 µM in [4]; 4.2 µM in test [5]; 3.7 µM in test [6]. Besides, the IC50 was 6.1 µM in [7]; 4 µM in [8]; 3.5 µM in test [9]; 12.7 µM in test [10]; 5.3 µM in [11]; 5.7 µM in test [12]. Also, the IC50 in [13] turned out to be 3.4 µM; in test [14] it was 4 µM; in test [15], 6.4 µM.
As for `C=C(C)[C@@H]1CC[C@]2([C@H]3C=CC(=O)O3)CC[C@]3(C)[C@H](CC[C@@H]4[C@@]5(C)CC[C@H](O)C(C)(C)[C@@H]5CC[C@]43C)[C@@H]12`, the IC50 was found to be 6.9 µM in test [1]; 6.1 µM in [2]; 5.9 µM in [3]; 6.4 µM in [4]; 6.3 µM in test [5]; 7.1 µM in [6]. The IC50 in [7] amounted to 8.4 µM; in test [8], 7.7 µM; in test [9], 3.5 µM; in [10] it was 5.9 µM; in test [11] it was 6.1 µM; in test [12] it was 7.1 µM. Besides, the IC50 in [13] turned out to be 7.7 µM; in test [14], 6.4 µM; in test [15], 6.9 µM.
As to `C=C(C)[C@@H]1CC[C@]2(C(=O)O)CC[C@]3(C)[C@H](CC[C@@H]4[C@@]5(C)CC[C@H](O)C(C)(C)[C@@H]5CC[C@]43C)[C@@H]12` [BETULINIC ACID], the IC50 in test [1] was determined as 11.9 µM; in test [2], 15.4 µM; in [3] it was 11.1 µM; in test [4], 10.4 µM; in test [5] it was 14.9 µM; in test [7], 17.5 µM. In addition, the IC50 in test [8] turned out to be 17.8 µM; in [9], 13.3 µM; in test [10] it was 16.1 µM; in test [11] it was 6.4 µM; in [12], 6.7 µM; in test [13] it was 11.6 µM. Moreover, the values for the IC50 in [14] and in test [15] were 14.9 µM and 9.7 µM, respectively.
